The source of these data is ChEMBL document CHEMBL4152262, “Design, synthesis and evaluation of novel multi-target-directed ligands for treatment of Alzheimer's disease based on coumarin and lipoic acid scaffolds” (Eur J Med Chem, 2018).

For test [1], the system named is PC-12. Briefly: Inhibition of H2O2-induced ROS generation in rat PC12 cells assessed as intracellular ROS level at 50 uM preincubated for 6 hrs followed by H2O2 addition measured after 18 hrs by DCFH-DA staining based fluorimetric method relative to control. It counts as functional. Set-up: scale not given: the % may be the effect or the level left. The gist of the method:
(§1)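 PC12 cells at 1×10^4/well in RPMI with 10% FBS and penicillin/streptomycin, 24 h at 37 °C, 5% CO2. Test samples (1, 5, 10, 50 µM; ≤0.5% DMSO) for 6 h, PBS wash, then H2O2 150 µM for 18 h. Loaded with 10 µM DCFH-DA for 30 min at 37 °C in the dark, washed twice. DCF fluorescence read at ex 485/em 528 nm as % of untreated control. Three independent experiments, mean ± SEM.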

For test [2], the target named is Amyloid-beta precursor protein (Homo sapiens) (UniProt P05067). Briefly: Inhibition of amyloid beta (1 to 42) (unknown origin) self-induced aggregation at 100 uM incubated for 48 hrs by thioflavin-T fluorescence assay relative to control.
For test [3], the system named is PC-12. Briefly: Inhibition of H2O2-induced ROS generation in rat PC12 cells assessed as intracellular ROS level at 10 uM preincubated for 6 hrs followed by H2O2 addition measured after 18 hrs by DCFH-DA staining based fluorimetric method relative to control. The class given is functional. On the set-up: scale not given: the % may be the effect or the level left. The gist of the method: as §1

For test [4], the system named is PC-12. The test is described as follows: Inhibition of H2O2-induced ROS generation in rat PC12 cells assessed as intracellular ROS level at 1 uM preincubated for 6 hrs followed by H2O2 addition measured after 18 hrs by DCFH-DA staining based fluorimetric method relative to control. It counts as functional. Set-up: scale not given: the % may be the effect or the level left. The method, boiled down: as §1

In another test the test system is SH-SY5Y. Briefly: Neuroprotection against H2O2-induced cell death in human SH-SY5Y cells assessed as cell viability at 10 uM preincubated for 3 hrs followed by H2O2 addition measured after 24 hrs by MTT assay relative to control. It counts as functional. The note with it: read-out: Activity. The gist of the method: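 SH-SY5Y cells grown in DMEM with 10% FBS, 1% L-glutamine and antibiotics, 5×10^3/well. Compound (10 or 50 µM) for 3 h before 250 µM H2O2, then 24 h incubation. MTT read at 570 nm after DMSO solubilization. Viability as blank-corrected % of untreated control; three independent experiments, mean ± SEM.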

The target in a further test is Cholinesterase (Equus caballus, UniProt P81908). Briefly: Inhibition of equine serum BuChE using butyrylthiocholine iodide as substrate pretreated for 5 mins followed by substrate addition by Ellman's method. The gist of the method:
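Ellman assay with horse serum BuChE (5 IU/mL) in 0.1 M phosphate buffer pH 8.0 with DTNB. Compound was preincubated with enzyme 5 min, then butyrylthiocholine iodide was added. Absorbance read at 412 nm. IC50 from a log concentration vs % inhibition curve; triplicate runs.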

A short description of test [5]: Metal chelating activity assessed as mole fraction of compound required to show 2:1 stoichiometry for compound-Cu2+ complex at 40 uM after 30 mins by UV titration method. The method, boiled down: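 Molar ratio method: 2.5 mL of 40 µM ligand in methanol titrated with CuCl2 (1000 µM in methanol) in 0.01 mL steps. Absorbance at 365 nm plotted against mole fraction; stoichiometry read from where the two straight lines cross.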

Cholinesterase, sequence (P81908 whole entry): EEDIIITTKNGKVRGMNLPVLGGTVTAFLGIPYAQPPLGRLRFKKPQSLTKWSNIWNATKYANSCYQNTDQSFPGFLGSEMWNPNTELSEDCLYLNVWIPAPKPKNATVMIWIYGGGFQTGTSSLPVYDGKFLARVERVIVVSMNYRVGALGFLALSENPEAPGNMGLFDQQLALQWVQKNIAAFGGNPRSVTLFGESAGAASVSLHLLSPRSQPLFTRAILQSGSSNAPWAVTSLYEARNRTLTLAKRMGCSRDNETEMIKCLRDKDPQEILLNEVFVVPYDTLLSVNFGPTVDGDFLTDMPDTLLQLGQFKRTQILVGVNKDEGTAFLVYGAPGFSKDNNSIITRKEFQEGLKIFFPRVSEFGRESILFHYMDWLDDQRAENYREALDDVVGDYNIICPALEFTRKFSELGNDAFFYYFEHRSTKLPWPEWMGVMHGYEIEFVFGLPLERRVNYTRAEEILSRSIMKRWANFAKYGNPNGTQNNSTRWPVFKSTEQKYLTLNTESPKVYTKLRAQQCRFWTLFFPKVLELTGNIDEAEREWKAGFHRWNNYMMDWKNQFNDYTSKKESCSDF
Amyloid-beta precursor protein (Homo sapiens), sequence (P05067 whole entry): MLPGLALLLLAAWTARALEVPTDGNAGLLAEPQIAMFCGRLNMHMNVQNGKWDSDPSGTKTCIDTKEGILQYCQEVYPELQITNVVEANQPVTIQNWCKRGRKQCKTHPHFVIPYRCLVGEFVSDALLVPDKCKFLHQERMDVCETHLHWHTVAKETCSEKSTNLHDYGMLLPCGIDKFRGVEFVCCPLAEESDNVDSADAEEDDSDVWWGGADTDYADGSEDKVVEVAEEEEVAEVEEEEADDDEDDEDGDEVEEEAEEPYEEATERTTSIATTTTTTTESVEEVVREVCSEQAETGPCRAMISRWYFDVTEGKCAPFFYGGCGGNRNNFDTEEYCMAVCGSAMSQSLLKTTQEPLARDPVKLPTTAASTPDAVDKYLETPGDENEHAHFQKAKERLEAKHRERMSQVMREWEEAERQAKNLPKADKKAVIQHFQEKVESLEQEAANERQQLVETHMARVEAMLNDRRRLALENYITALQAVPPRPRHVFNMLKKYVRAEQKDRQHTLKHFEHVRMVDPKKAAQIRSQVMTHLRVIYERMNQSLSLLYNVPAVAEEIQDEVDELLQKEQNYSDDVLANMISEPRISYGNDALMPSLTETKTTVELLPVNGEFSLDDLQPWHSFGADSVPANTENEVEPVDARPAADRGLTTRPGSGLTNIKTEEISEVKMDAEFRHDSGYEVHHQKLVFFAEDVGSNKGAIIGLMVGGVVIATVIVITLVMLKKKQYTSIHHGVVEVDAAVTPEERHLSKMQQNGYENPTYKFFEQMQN

On to `COc1ccc(-c2cc3ccc(OCCCn4cc(CNC(=O)CCCCC5CCSS5)nn4)cc3oc2=O)cc1OC` (configuration not stated), for which the Activity in the test on PC-12 [1] was found to be 91.6%; in the test on PC-12 [3] it was 43.04%; in the test with PC-12 [4], 88.84%; in test [5] it was 0.5 molar ratio. Moreover, the inhibition in test [2] came out at 51.2%. The viability at 10 µM in the test with SH-SY5Y is 64%. Also, the IC50 at Cholinesterase stood at 49.4 µM.
